Screening data as filed in PubChem BioAssay.
IDE cell inh = inhibits human insulin-degrading enzyme in HEK cells; P14735; FAbetaB cleavage, fluorescence polarization; inhibition, % at 5.59 µM; 320,000 compounds, 0.41% hits;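 active means percent inhibition above the average of all tested compounds plus 3 SD, set per screening campaign, cut at about 16% in these data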;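 further: IDE supplied by intact live HEK cells; FP after avidin binding of uncleaved biotin substrate so inhibition keeps polarization high; 0% = DMSO wells and 100% = 60 µM reference IDE inhibitor Ii1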
HNF4A DNA FP = change in binding of human HNF4 alpha to DNA; P41235; HNF4a-FITC DNA binding, fluorescence polarization, 1 h; activity change, % at 10 µM; 360,000 compounds, 0.3% hits; AID 1224865; in the data active means activity change above about 30%, passing the limit was not always enough
CSN deneddyl inh = blocks human CSN-mediated cullin deneddylation; Q92905; Purified CSN, SCF-Nedd8-OG deneddylation, fluorescence polarization; inhibition, % at 12.5 µM; 360,000 compounds, 0.38% hits;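 active means pattern-corrected inhibition above about 35%, with an unprinted fluorescence ratio check between 0.5 and 1.5, limit read from the data, passing the limit was not always enough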;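 further: 0% = enzyme with substrate and 100% = substrate without enzyme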
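test system = HEK293T-derived human Csn5 enzyme | amount = 0.24 nM Csn5 enzyme, final concentration | medium = Tris/NaCl/DTT buffer, pH 7.5 | schedule = 90 min reaction at room temperature | signal = FP | evaluation = inhibition of Csn5 cleavage, % | compound dosing = single dose of 12.5 µM compound with 0.25% DMSO | probe or stimulus = 10 nM SCFSkp2-Nedd8OG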
TPT1 inhibitor = blocks Candida albicans tRNA 2'-phosphotransferase; inhibition, % at 5 µM; 300,000 compounds, 0.81% hits; recombinant caTPT1, FP RNA substrate dephosphorylation;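 active means inhibition above the mean of all tested compounds plus 3 SD, set per screening campaign, cut at about 24% in these data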;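 further: plate controls were DMSO alone for no effect and ferristatin control at 100 nM for full effect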
IDE act = boosts human insulin-degrading enzyme activity in HEK cells | AID 493087 | 340,000 compounds, 0.073% hits | FAbeta-B cleavage, fluorescence polarization; 0% vehicle, 100% cell-free pure enzyme wells | activation, % at 5.96 µM | P14735;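 active means activation above the mean of all tested compounds plus 3 SD, set per screening campaign, cut at about 17% in these data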
Rpn11 block = blocks the human proteasome subunit Rpn11. calls only at 20 µM. human 26S proteasome, Ub4-pepOG fluorescence polarization; 20S core pre-blocked with epoxomicin. O00487. AID 588493. 360,000 compounds, 0.59% hits;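 active means inhibition at 20 µM, scaled to each plate's controls, above about 33%, limit read from the data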
TPT1 inh confirm = confirmation of Candida albicans TPT1 inhibitors; shares compounds with TPT1 inhibitor; recombinant caTPT1, fluorescence polarization, RNase T1 coupled; inhibition, % at 5 µM; 2,400 compounds, 74% hits; AID 2149;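 active means inhibition above the primary screen limit, the mean inhibition of all tested compounds plus 3 SD, cut at about 25% in these data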
RNase T1 counter = counter-screen for TPT1 inhibitors: inhibitors of Aspergillus oryzae RNase T1. shares compounds with TPT1 inhibitor. RNase T1 cleavage, fluorescence polarization, 1536-well. inhibition, % at 5 µM. 2,400 compounds, 83% hits;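 active means inhibition above the solvent-only control well mean plus 3 SD, limit set per screening run, cut at about 23% in these data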;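 further: plate controls were DMSO wells with enzyme for no effect and wells without RNase T1 for full effect; inhibitors block cleavage so intact labeled substrate keeps polarization high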
* hit, by the source's call; i = inactive; nt = not tested or not shown; + = active, no number. Compounds with a hit are over-represented: about 1.7% of the library has one in this group of screens.

SMILES	IDE cell inh	HNF4A DNA FP	CSN deneddyl inh	TPT1 inhibitor	IDE act	Rpn11 block	others
CCCc1cc2c(=O)n(NC(=O)c3nn(C)cc3[N+](=O)[O-])c(C)nc2s1	7.8	1.2	-1.7	57.4*	1.8	i	TPT1 inh confirm=3.5;RNase T1 counter=5.3
CC(=O)c1ccc(NC(=O)C(C)Oc2ccc(N(C)S(=O)(=O)c3ccc(C)cc3)cc2)cc1 (configuration not stated)	-0.2	-7.0	-1.3	nt	-0.3	i
CCOC(=O)c1c(NC(=S)Nc2ccc(OCC)cc2)sc2c1CCN(C)C2	6.4	10.8	11.3	48.1*	-3.5	i	TPT1 inh confirm=53.0*;RNase T1 counter=64.5*
N#C/C(=C\c1ccc(N2CCOCC2)o1)c1ccccc1	-4.8	77.9*	7.6	67.4*	-9.1	nt	TPT1 inh confirm=138.1*;RNase T1 counter=137.3*
Cc1cccc(NC(=O)CCc2nc3sc4c(c3c(=O)[nH]2)CCCC4)n1	6.2	3.7	4.2	9.0	-5.9	i
Cn1c(=O)oc2ccccc2c1=O	nt	1.2	0.0	nt	-3.2	i
O=S(=O)(c1ccccc1)N1N=C(c2ccccc2)CC1c1ccco1 (configuration not stated)	-4.7	nt	nt	4.3	nt	nt
COc1ccc(S(=O)(=O)N(C)C[C@H]2OCc3cnnn3CCCC(=O)N([C@H](C)CO)C[C@@H]2C)cc1	nt	-3.3	3.6	nt	nt	i
C=CCn1c(/N=C/c2ccc(N(C)C)cc2)nc2ccccc21	-3.1	59.0*	26.2	26.6*	1.0	nt	TPT1 inh confirm=110.3*;RNase T1 counter=117.2*
CN(C)/C=C1\C(=O)ON=C1c1ccccc1	1.3	0.2	-2.3	3.0	3.8	i
O=C(Nc1sccc1C(=O)NCc1ccco1)c1cccnc1	1.0	9.1	8.6	24.3*	1.2	i	TPT1 inh confirm=42.3*;RNase T1 counter=55.6*
CCOc1cccc(OCCOCCNC(C)(C)C)c1	-3.3	3.8	0.9	37.8*	6.0	i	TPT1 inh confirm=7.6;RNase T1 counter=9.7
CCCN(CCC)c1ccc(/C=C/c2ccc3cc(OCC)ccc3n2)cc1	3.1	87.7	34.4	57.3*	-2.0	nt	TPT1 inh confirm=92.6*;RNase T1 counter=97.4*
CCCC(CCC)C(=O)Nc1cccc(-c2cn3c(n2)SCC3)c1	-0.7	38.1*	-4.2	1.2	1.5	i
O=c1c2cnn(-c3ccccc3)c2nnn1/N=C/c1cccnc1	-2.5	1.5	-4.6	-4.4	4.0	i
CCOc1ccc(S(=O)(=O)Nc2nc3ccccc3nc2-n2ccc(=NC(=O)c3cccs3)cc2)cc1	-2.8	28.0	45.7*	2.0	6.6	nt
CCOC(=O)c1c(NC(=O)CCS(=O)(=O)c2ccccc2)sc2c1CCN(C)C2	5.4	21.4	18.1	34.9*	-2.6	i	TPT1 inh confirm=20.6;RNase T1 counter=28.4*
COc1ccc([C@H]2CC(=O)C=C(c3cccc(F)c3OC)C2)cc1	-0.2	0.4	-0.8	nt	3.1	i
NNc1nc2c(-c3ccc(Cl)cc3)nnn2c2ccccc12	-0.6	39.2*	27.1	39.2*	6.0	nt	TPT1 inh confirm=23.2;RNase T1 counter=28.6*
C=CCN(CC(=O)NC1CC1)S(=O)(=O)c1cccc(C(F)(F)F)c1	-0.9	0.5	-6.6	nt	-1.4	i
COc1ccc(/C=N/NC(=O)c2ccc(O)cc2)cc1CN1CCCc2ccccc21	-1.0	4.6	-2.4	31.3*	1.3	i	TPT1 inh confirm=39.9*;RNase T1 counter=54.2*
CCOC(=O)/C=c1\s/c(=C\c2c(OC)ccc3ccccc23)c(=O)n1CC(=O)NCC1CCCO1 (configuration not stated)	3.6	14.3	10.1	28.2*	-0.6	nt	TPT1 inh confirm=41.4*;RNase T1 counter=49.9*
CC1(C)CNc2cc(N)ccc2S1	0.9	5.8	18.6	61.2*	1.3	i	TPT1 inh confirm=31.9*;RNase T1 counter=42.7*
CC1(C)Cc2c(c(=S)nc(-c3ccccc3)n2CCCN2CCOCC2)CO1	-1.6	-2.3	37.2*	-0.9	-4.9	i
C[C@@H]1C[C@H]2[C@@H]3CCC4=CC(=O)C=C[C@]4(C)[C@@]3(F)[C@@H](O)C[C@]2(C)[C@@]1(O)C(=O)CO	1.4	nt	-4.4	1.7	7.5	i
SMILES	IDE cell inh	HNF4A DNA FP	CSN deneddyl inh	TPT1 inhibitor	IDE act	Rpn11 block	others
CC(C)N1CCc2c(sc(NC(=O)CN3C(=O)c4ccccc4C3=O)c2C(N)=O)C1	-8.7	-1.9	-1.0	0.6	7.0	i
COc1cc2nc(N3CCNCC3)nc(N)c2cc1OC	2.2	52.5	115.9*	-2.2	1.4	i
COc1ccc(OCC(=O)Nc2ccc3c(c2)nc(CN2CCCC2)n3C)cc1	9.0	1.4	4.4	-0.2	2.0	i
O=C1NC(=S)S/C1=C\c1ccc(SCc2ccccc2)o1	4.1	35.4*	69.1	47.2*	2.6	+	TPT1 inh confirm=46.5*;RNase T1 counter=64.8*
CCCc1cc(=O)[nH]c(SCC(=O)N2CC3(C)CC2CC(C)(C)C3)n1 (configuration not stated)	-1.7	-0.7	-4.5	nt	0.0	i
O=C(Nc1ccccc1)Nc1ccccc1C(=O)NCCCN1CCOCC1	1.2	-5.9	1.0	1.3	5.2	i
O=C1CCc2cc(S(=O)(=O)NC(C(=O)N3CCN(c4ccccn4)CC3)c3ccccc3)ccc2N1 (configuration not stated)	7.1	3.1	10.6	-3.4	5.9	i
COCCNC(=S)N/N=C/c1ccc(-c2ccc([N+](=O)[O-])cc2)o1	0.3	20.5	8.8	46.9*	-3.5	nt	TPT1 inh confirm=50.5*;RNase T1 counter=63.4*
CCCCCN(C(=O)CCC(=O)OCc1cccc(C(F)(F)F)c1)c1c(N)n(CCCC)c(=O)[nH]c1=O	-4.9	-2.4	-0.2	-1.3	-2.0	i
CCOc1ccc(Br)cc1S(=O)(=O)Nc1nc(CN2CCOCC2)nc2sc(C)c(C)c12	3.9	4.8	9.7	31.1*	6.6	i	TPT1 inh confirm=27.2*;RNase T1 counter=35.0*
Nc1c(C=C2C=CC(=O)C=C2)c(=O)nc2sc(CC(=O)N3CCCC3)nn12	1.4	0.2	3.2	4.0	2.2	i
CCCOc1cc(N(CC)CC)ccc1/C=C(/C#N)c1nc2ccc(C)cc2[nH]1	105.0*	102.7	8.3	184.2*	-101.9	nt	TPT1 inh confirm=192.6*;RNase T1 counter=171.1*
CC(=O)Oc1c(C)c(C)c2c(c1C)CCC(C)(CCCC(C)CCCC(C)CCCC(C)C)O2 (configuration not stated)	5.5	-1.5	5.0	-0.6	1.9	i
CC1CCCC(NC(=O)COC(=O)CCC2CCCC2)C1C (configuration not stated)	3.9	0.3	-0.9	1.3	-4.0	i
CCN(CC)CCCNc1nc(CN2CCOCC2)nc2sc3c(c12)CCC3	4.5	-4.8	-9.7	34.9*	1.4	i	TPT1 inh confirm=7.5;RNase T1 counter=9.4
CC(C)c1ccc(OCC(=O)Nc2c3c(nn2C(C)(C)C)CS(=O)(=O)C3)cc1	-6.0	3.6	-0.3	-4.3	6.4	i
N#C/C(=C/c1ccc(N2CCCCCC2)o1)c1ccc(F)cc1	1.8	84.3	4.8	157.9*	-10.2	nt	TPT1 inh confirm=182.0*;RNase T1 counter=167.6*
